Several values for one entry are separate records, joined by “and”; a condition that tells them apart may be missing. Equal values may be shown once. Read-outs that look alike come from different tables or passages of the source.
Legend:
[1] = biological target: hGluA2 AMPARs (Homo sapiens, UniProt P42262); test: Recombinant receptor whole-cell electrophysiology; assay type: cell-based; settings: 1 mM glutamate
In short: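 HEK cells stably expressing hGluA2 were plated on poly-D-lysine coverslips and used 1-2 days later. Perforated-patch whole-cell recording at -60 mV used 2-5 MΩ pipettes, NaCl/HEPES external solution (pH 7.35) and CsCl/EGTA internal solution (pH 7.3). Glutamate (1 mM) was applied by fast perfusion for 2 s every 30 s, with or without test compound. Responses were related to the current from 1 mM glutamate alone.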

[2] = system: dog; test: 7-day dose-range finding study, dog; assay type: in vivo; settings: doses of up to 1,000 mg/kg
[3] = system: Human GluK2 receptors; test: Ca2+ flux assay or whole-cell patch clamp, GluK2; assay type: cell-based; settings: Ca2+ flux assay or whole-cell patch clamp (data not shown)
In short: (§1)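 Kainate receptors in HEK cells: hGluK1 (Q-unedited) by lipofectamine transient transfection, hGluK2 stably expressed. Cells were seeded 24 h before assay. In the Ca2+ flux format, cells were loaded with Fluo-4AM (2 μM final) for 60 min in the dark, washed, then given test compound (1:3 serial dilution) plus glutamate (100 μM final), with FLIPR fluorescence read-out.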

[4] = biological target: hGluA3i AMPAR (Homo sapiens, UniProt P42263); test: Intracellular Ca2+ influx assay; assay type: cell-based
Sequence of hGluA3i AMPAR (P42263 29-894 isoform P42263-2 limits assumed): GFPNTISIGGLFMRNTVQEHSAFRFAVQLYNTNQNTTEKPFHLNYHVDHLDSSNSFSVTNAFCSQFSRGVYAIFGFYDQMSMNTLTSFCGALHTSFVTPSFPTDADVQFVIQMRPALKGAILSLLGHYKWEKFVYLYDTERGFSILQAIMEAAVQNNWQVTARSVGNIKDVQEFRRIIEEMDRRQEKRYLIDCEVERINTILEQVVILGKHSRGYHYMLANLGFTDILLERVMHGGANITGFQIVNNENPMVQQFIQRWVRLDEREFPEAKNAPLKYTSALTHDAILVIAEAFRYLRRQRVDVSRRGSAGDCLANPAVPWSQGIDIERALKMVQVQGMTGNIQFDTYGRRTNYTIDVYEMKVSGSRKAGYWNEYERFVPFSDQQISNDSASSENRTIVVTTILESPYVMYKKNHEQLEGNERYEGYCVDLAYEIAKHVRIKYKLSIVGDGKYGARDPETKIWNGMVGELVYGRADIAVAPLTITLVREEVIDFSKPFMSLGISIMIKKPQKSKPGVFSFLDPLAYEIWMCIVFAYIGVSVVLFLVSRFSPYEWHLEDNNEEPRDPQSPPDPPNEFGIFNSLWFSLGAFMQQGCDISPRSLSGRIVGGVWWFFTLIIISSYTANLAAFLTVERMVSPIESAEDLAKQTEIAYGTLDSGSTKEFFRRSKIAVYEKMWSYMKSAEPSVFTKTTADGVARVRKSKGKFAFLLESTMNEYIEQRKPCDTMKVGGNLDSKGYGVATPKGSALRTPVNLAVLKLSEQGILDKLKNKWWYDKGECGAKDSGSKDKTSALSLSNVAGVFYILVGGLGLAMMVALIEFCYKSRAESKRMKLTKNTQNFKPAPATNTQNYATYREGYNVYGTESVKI
In short: (§2)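 AMPA receptor flip isoforms expressed in HEK-293 cells: hGluA1i, hGluA3i, hGluA4i and rat GluA2i by lipofectamine transient transfection, and hGluA2i stably. All were Q-unedited in TM2. Cells were seeded on poly-D-lysine 2 days before assay and loaded with Fluo-4AM (2 μM final) for 60 min in the dark in HEPES buffer, pH 7.3. Test compound (1:3 serial dilution) was added with glutamate (100 μM final), and FLIPR fluorescence was read. Maximum response was scaled to LY404187 run on each plate.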

[5] = system: rat; test: 4-week GLP safety assessment study, rat; assay type: in vivo
[6] = 4-week GLP safety assessment study, rat; assay type: in vivo; settings: rat, plasma, po, 800 mg/kg
[7] = biological target: rat GluA2i AMPAR (Rattus norvegicus, UniProt P19491); test: Intracellular Ca2+ influx assay; assay type: cell-based
Sequence of rat GluA2i AMPAR (P19491 22-883 isoform P19491-2 limits assumed): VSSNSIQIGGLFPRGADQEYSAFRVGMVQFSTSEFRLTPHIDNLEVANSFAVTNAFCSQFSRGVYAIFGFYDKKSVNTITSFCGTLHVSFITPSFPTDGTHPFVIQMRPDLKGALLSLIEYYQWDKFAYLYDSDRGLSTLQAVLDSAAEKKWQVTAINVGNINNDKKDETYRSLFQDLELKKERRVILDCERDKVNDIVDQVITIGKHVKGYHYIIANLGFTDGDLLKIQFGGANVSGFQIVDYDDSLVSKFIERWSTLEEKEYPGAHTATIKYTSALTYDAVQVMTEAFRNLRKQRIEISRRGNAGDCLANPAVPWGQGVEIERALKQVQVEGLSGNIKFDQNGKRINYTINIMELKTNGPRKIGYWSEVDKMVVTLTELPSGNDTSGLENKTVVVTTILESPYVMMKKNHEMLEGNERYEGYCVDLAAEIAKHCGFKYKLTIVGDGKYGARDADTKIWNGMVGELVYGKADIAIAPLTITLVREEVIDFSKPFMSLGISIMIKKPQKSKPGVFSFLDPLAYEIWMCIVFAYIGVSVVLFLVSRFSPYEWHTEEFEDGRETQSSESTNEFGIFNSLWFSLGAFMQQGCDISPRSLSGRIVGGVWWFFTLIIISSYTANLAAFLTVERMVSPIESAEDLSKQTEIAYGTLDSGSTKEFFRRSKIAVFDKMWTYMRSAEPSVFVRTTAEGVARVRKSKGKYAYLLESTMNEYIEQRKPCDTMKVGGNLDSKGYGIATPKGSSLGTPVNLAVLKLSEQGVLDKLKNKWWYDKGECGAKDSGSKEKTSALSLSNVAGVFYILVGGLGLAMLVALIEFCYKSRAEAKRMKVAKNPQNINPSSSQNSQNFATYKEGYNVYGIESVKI
In short: as §2

[8] = biological target: hGluA4i AMPAR (Homo sapiens, UniProt P48058); test: Intracellular Ca2+ influx assay; assay type: cell-based
Sequence of hGluA4i AMPAR (P48058 21-902): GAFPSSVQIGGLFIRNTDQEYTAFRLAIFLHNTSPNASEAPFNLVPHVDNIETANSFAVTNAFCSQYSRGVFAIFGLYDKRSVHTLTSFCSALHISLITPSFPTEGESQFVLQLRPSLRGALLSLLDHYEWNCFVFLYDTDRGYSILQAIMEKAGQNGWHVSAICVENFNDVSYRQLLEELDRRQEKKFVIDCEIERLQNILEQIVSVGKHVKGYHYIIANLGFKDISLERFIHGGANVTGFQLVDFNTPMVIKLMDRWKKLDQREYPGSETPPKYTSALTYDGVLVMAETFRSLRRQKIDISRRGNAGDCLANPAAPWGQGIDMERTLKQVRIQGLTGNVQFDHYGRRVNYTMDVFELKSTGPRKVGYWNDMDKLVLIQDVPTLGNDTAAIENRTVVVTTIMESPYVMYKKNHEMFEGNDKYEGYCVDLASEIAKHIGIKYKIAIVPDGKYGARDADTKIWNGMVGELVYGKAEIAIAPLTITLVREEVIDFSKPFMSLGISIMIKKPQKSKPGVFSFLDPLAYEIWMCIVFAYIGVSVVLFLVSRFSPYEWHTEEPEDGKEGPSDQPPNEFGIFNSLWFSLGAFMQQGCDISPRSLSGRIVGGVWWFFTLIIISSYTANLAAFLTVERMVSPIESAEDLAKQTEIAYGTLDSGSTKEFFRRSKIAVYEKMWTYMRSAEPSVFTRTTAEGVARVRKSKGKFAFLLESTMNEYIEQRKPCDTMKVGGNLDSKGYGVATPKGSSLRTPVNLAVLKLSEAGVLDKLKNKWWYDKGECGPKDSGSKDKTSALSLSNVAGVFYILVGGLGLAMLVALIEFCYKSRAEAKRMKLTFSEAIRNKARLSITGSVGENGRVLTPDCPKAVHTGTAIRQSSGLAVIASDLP
In short: as §2

[9] = system: male Lister Hooded rats; test: Maximal electroshock threshold
[10] = Maximal electroshock threshold; settings: male, Lister Hooded, rat, brain, oral, 30 mg/kg
[11] = system: Male Wistar rats; test: Passive avoidance, scopolamine-induced deficit; assay type: in vivo, rat
[12] = system: Heteromeric hGluN1A/GluN2B NMDARs; test: Ca2+ flux assay or whole-cell patch clamp, NMDAR; assay type: cell-based, human; settings: Ca2+ flux assay or whole-cell patch clamp (data not shown)
In short: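 HEK-293 cells were transduced with hGluN1A and hGluN2B BacMam vectors in the presence of 500 μM ketamine, then plated on poly-D-lysine, still with 500 μM ketamine, for 24 h. In the Ca2+ flux format, cells were loaded with Fluo-4AM (2 μM final) for 60 min, washed, then given test compound (1:3 serial dilution) plus glutamate (100 μM final), with FLIPR fluorescence read-out.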

[13] = In vivo electrophysiology, dentate gyrus population spike; design: species or system rat; settings: male, Lister hooded, rat, brain, iv
[14] = system: anaesthetised rats; test: as above; design: species or system rat; settings: 10 mg/kg i.v.; vehicle 70%
[15] = system: dog; test: 4-week GLP safety assessment study, dog; assay type: in vivo
[16] = system: pregnane X receptor; test: Pregnane X receptor activation; settings: linked to a potential for drug-drug interactions
[17] = Novel object recognition; settings: rat, in vivo, 0.1 mg/kg, 0.1 mg/kg p.o. sub-chronic
[18] = system: rats; test: Novel object recognition; settings: p.o.
[19] = system: native neuronal AMPARs in rat cultured hippocampal neurons; test: Native receptor electrophysiology in cultured hippocampal neurons; assay type: cell-based
In short: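 Hippocampi from embryonic rats were trypsinised (0.05%, 30 min, 37 °C), dissociated and grown in Neurobasal/B27 for 5-13 days. Whole-cell voltage clamp was held at -70 mV, with AMPA (30 μM) applied for 2 s every 30 s by fast perfusion, with test compound at 1 nM-10 μM. Charge transfer, desensitisation and deactivation were compared with AMPA alone by paired t-test.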

[20] = system: rat; test: 7-day dose-range finding study, rat; assay type: in vivo; settings: doses of up to 1,600 mg/kg, 7-day
[21] = 7-day dose-range finding study, rat; assay type: in vivo; settings: rat, plasma, po, 1600 mg/kg
[22] = biological target: Homomeric human GluA1 flip isoform (hGluA1i) (Homo sapiens, UniProt P42261); test: Intracellular Ca2+ influx assay; assay type: cell-based; settings: relative to positive control LY404187
Sequence of Homomeric human GluA1 flip isoform (hGluA1i) (P42261 19-906 isoform P42261-2 limits assumed): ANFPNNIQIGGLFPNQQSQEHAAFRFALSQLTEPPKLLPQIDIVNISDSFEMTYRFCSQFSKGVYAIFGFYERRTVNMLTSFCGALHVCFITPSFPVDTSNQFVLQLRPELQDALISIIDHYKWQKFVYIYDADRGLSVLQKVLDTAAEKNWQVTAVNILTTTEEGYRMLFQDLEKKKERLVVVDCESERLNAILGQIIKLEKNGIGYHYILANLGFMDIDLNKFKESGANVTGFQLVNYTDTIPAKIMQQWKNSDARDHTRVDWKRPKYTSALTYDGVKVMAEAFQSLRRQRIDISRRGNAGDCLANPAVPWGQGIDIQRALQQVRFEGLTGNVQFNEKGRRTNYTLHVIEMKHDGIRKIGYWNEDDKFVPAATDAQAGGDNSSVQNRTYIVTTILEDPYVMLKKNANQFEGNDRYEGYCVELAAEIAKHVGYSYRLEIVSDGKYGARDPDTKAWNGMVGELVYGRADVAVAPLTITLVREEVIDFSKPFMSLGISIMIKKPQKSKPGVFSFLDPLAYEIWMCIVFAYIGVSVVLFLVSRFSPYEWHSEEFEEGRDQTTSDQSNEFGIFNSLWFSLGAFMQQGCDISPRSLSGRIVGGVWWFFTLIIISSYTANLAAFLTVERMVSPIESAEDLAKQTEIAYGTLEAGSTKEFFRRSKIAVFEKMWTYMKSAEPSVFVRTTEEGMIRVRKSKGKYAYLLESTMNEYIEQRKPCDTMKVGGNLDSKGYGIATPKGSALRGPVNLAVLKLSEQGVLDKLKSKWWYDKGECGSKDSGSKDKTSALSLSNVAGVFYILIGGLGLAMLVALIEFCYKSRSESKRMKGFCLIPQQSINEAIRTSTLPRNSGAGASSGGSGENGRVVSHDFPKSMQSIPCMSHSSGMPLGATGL
In short: as §2

[23] = system: Homomeric hGluK1 kainate receptors; test: Ca2+ flux assay or whole-cell patch clamp, GluK1; assay type: cell-based, human; settings: Ca2+ flux assay or whole-cell patch clamp (data not shown)
In short: as §1

[24] = Solubility; assay type: physicochemical
[25] = biological target: hGluA2i AMPAR (Homo sapiens, UniProt P42262); test: Intracellular Ca2+ influx assay; assay type: cell-based
Sequence of hGluA2i AMPAR (P42262 25-883 isoform P42262-2 limits assumed): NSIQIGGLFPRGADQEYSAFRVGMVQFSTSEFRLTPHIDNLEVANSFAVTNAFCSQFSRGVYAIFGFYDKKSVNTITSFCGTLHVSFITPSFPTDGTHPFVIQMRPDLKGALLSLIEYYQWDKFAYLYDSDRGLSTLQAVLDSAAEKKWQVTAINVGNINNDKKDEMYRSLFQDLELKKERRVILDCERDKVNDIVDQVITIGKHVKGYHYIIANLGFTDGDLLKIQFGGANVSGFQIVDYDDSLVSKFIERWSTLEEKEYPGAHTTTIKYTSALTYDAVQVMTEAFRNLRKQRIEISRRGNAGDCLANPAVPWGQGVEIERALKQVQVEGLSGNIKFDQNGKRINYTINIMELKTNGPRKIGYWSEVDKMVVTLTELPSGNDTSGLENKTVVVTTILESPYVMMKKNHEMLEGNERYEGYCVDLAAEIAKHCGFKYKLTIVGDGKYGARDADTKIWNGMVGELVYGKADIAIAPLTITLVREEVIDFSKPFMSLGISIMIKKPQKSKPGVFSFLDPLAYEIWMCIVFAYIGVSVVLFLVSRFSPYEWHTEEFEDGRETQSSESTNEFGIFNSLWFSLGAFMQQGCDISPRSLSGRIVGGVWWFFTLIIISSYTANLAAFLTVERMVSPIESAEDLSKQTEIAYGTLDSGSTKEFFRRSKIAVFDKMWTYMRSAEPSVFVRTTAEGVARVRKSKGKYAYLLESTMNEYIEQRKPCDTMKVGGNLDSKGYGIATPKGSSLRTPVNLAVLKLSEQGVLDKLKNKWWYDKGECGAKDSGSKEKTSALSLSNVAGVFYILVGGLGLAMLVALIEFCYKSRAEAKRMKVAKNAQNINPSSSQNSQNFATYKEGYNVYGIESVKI
In short: as §2

[26] = system: rats; test: 6-week GLP Safety and Toxicity study of UoS12258, rat; assay type: in vivo
[27] = system: male Lister Hooded rats; settings: ref Ward et al., 2017, cited from earlier work
[28] = system: native neuronal AMPARs in rat cultured hippocampal neurons; settings: rat primary hippocampal neurons; ref Ward et al., 2017; cited from earlier work
[29] = system: rats; settings: p.o.; ref Ward et al., 2017; cited from earlier work
[30] = system: Male Wistar rats; settings: p.o.; ref Ward et al., 2017; cited from earlier work
[31] = system: cynomolgus monkeys; test: 6-week GLP Safety and Toxicity study of UoS12258, cynomolgus monkey; assay type: in vivo; settings: 6-week GLP
[32] = as above; assay type: in vivo; settings: cynomolgus monkey, in vivo, po
[33] = relative to positive control LY404187

Sequence of hGluA2 AMPARs (P42262 25-883 isoform P42262-2 limits assumed): as above

## O=C(c1ccc(-n2nc(C(F)(F)F)c3c2CCCC3)cc1)N1CCCC1 [MDI-222, 1-[4-(1-pyrrolidinylcarbonyl)phenyl]-3-(trifluoromethyl)-4,5,6,7-tetrahydro-1H-indazole]
[1]; 100 nM
  potentiation of glutamate-evoked charge transfer (area under the curve): 121 ± 7%
[1]; 10 μM
  potentiation of glutamate-evoked charge transfer (area under the curve): 702 ± 40%
[2]
  convulsions / tolerability: did not produce convulsions
[3]
  effect on glutamate-induced currents: no effects
[4]
  EC50: 31.6 µM
[4]; [33]
  Max. % response: 53 ± 3 (3) %
[5]; 4-week study
  systemic exposure on Day 28 relative to Day 1, fold lower: up to 6 fold
[5]; highest dose 800 mg/kg, 4-week GLP
  convulsions: no convulsions observed
[6]
  Cmax: 13 to 17000 ng/mL
[7]
  EC50: 3.98 µM
[7]; [33]
  Max. % response: 76 ± 8 (4) %
[8]
  EC50: 7.94 µM
[8]; [33]
  Max. % response: 76 ± 1 (4) %
[9]; 30 mg/kg p.o.
  brain drug concentration: approximately 4.7 μg/g
[9]; 3, 10 and 30 mg/kg p.o.
  CC50 lower than vehicle-treated rats: 10-15%
[9]; up to 30 mg/kg p.o.
  effect on seizure threshold: did not significantly affect the seizure threshold
[10]
  concentration at 0.5 h: ~4700 ng/g
[11]; p.o.
  MED, reversal of scopolamine-induced deficit: 10 mg/kg
[12]
  effect on glutamate-induced currents: no effects
[13]
  concentration at 20 min: 11600 ng/g
[14]
  dentate gyrus population spike amplitude: 139 % of baseline
[15]; 4-week study
  systemic exposure on Day 28 relative to Day 1, fold lower: ≤ 9 fold
[15]; highest dose 1,000 mg/kg, 4-week GLP
  convulsions: no convulsions observed
[16]
  pregnane X receptor: activation
[17]; mean blood level
  concentration at 30 min: 7 ng/mL
[17]; mean brain level
  concentration at 30 min: 9 ng/g
[18]; acute single-dose
  minimal effective dose (D2 index), acute: 0.3 mg/kg
[18]; sub-chronic (7-day) dosing
  minimal effective dose, sub-chronic: 0.1 mg/kg
[19]; 1 nM
  Charge transfer, normalised to AMPA alone: 1.14 ± 0.05
  Deactivation, normalised to AMPA alone: 1.06 ± 0.04
  Desensitisation, normalised to AMPA alone: 0.77 ± 0.10
[19]; 10 nM
  Charge transfer, normalised to AMPA alone: 1.37 ± 0.09
  Deactivation, normalised to AMPA alone: 1.19 ± 0.15
  Desensitisation, normalised to AMPA alone: 0.81 ± 0.05
[19]; 100 nM
  Charge transfer, normalised to AMPA alone: 1.33 ± 0.12
  Deactivation, normalised to AMPA alone: 1.29 ± 0.17
  Desensitisation, normalised to AMPA alone: 0.76 ± 0.03
[19]; 1 μM
  Charge transfer, normalised to AMPA alone: 1.28 ± 0.14
  Deactivation, normalised to AMPA alone: 1.33 ± 0.17
  Desensitisation, normalised to AMPA alone: 0.72 ± 0.04
[19]; 10 μM
  Charge transfer, normalised to AMPA alone: 1.62 ± 0.15
  Deactivation, normalised to AMPA alone: 2.79 ± 0.43
  Desensitisation, normalised to AMPA alone: 0.25 ± 0.08
  increase in charge transfer (maximal potentiation): 62%
[19]; AMPA 30 μM
  minimum effective concentration, charge transfer: 1 nM
  minimum effective concentration, desensitisation: 10 nM
[19]; no agonist
  inward current when applied in the absence of AMPA: did not invoke an inward current
[20]
  convulsions / tolerability: did not produce convulsions
[21]
  Cmax: ~15000 ng/mL
[22]
  Max. % response: 30 ± 2 (4) %
[23]
  effect on glutamate-induced currents: no effects
[24]
  solubility: poor solubility
[25]
  EC50: 5 µM
[25]; [33]
  Max. % response: 123 ± 7% and 123 ± 7 (9) %

## CC(C)S(=O)(=O)N[C@H]1Cc2ccc(-c3ccc(F)nc3)cc2C1 [UoS12258, N-[(2S)-5-(6-fluoro-3-pyridinyl)-2,3-dihydro-1H-inden-2-yl]-2-propanesulfonamide]
[26]
  dose at which convulsions were observed: 10 mg/kg
[27]; 100 mg/kg p.o.
  brain exposure: around 5.0 μg/g
  proconvulsant effect in MEST: comparable to that of the positive control picrotoxin
[27]; p.o.
  proconvulsant dose in MEST: 10 mg/kg
[28]
  maximal potentiation in the charge transfer: 310%
[29]
  MED, NOR following sub-chronic dosing: 0.01 mg/kg
  MED, acute-dosing NOR: 0.3 mg/kg
[30]
  MED, reversal of scopolamine-induced deficit: 3 mg/kg
[31]
  dose at which convulsions were observed: 4 mg/kg
[32]
  NOAEL at 6 weeks: 2.5 mg/kg

## CN1[C@@H]2C[C@@H](OC(=O)[C@H](CO)c3ccccc3)C[C@H]1[C@@H]1O[C@@H]12 [scopolamine, reference compound]
[11]; scopolamine 1 mg/kg i.p., vehicle 457 ± 83 s
  step-through latency: 157 ± 46 s

Reference: publication PMC7610887 (Journal of psychopharmacology (Oxford, England), 2019)
